The values that follow come from ChEMBL document CHEMBL1157065, “Synthesis and evaluation of some new substituted benzothiazepine and benzoxazepine derivatives as anticonvulsant agents” (Eur J Med Chem, 2010).

One series deals with Rattus norvegicus. In words: Anticonvulsant activity in Charles foster rat assessed as protection against maximal electroshock-induced seizures at 30 mg/kg, ip administered 1 hr before electroshock challenge. The series is classed as functional. The following applies: route intraperitoneal. The method in brief:
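Charles Foster rats of either sex, 90–150 g, in groups of ten, dosed i.p. with test drug or phenytoin sodium 30 mg/kg. 1 h after dosing, shock of 150 mA delivered by convulsiometer through ear electrodes for 2 s. Presence or absence of extensor response recorded.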

Series [1] is described as follows: Acute toxicity in ip dosed mouse. The following applies: in vivo, read-out: ALD50. The series is classed as organism-based.

Regarding `COc1ccc(N/C=C2\C(c3ccc(O)cc3)=Nc3ccccc3OC2c2cccc(OC)c2)cc1` (configuration not stated), in the series with Rattus norvegicus, the Activity is given as 70%. In addition, the LD50 in series [1] is more than 1000 mg/kg.
In the same order, the values of `Oc1ccc(C2=Nc3ccccc3OC(c3ccccc3Cl)C2)cc1` (configuration not stated) are 70% and more than 1000 mg/kg.
In the same order, the values of `Oc1ccc(C2=Nc3ccccc3SC(c3ccc(Cl)cc3)C2)cc1` (configuration not stated) are 70% and more than 1000 mg/kg.
In the same order, the values of `Oc1ccc(C2=Nc3ccccc3OC(c3ccc(Cl)cc3)C2)cc1` (configuration not stated) are 60% and more than 1000 mg/kg.
Take `Oc1ccc(C2=Nc3ccccc3OC(c3ccc(O)cc3)C2)cc1` (configuration not stated): the Activity in the series on Rattus norvegicus worked out at 70%. Besides, in series [1], the LD50 is more than 1000 mg/kg.
With `COc1cccc(C2Sc3ccccc3N=C(c3ccc(O)cc3)/C2=C\Nc2ccc(Cl)cc2)c1` (configuration not stated), the Activity in the series with Rattus norvegicus was 40%. The LD50 in series [1] is more than 1000 mg/kg.
As to `COc1ccc(N/C=C2\C(c3ccc(O)cc3)=Nc3ccccc3SC2c2cccc(OC)c2)cc1` (configuration not stated), the Activity in the series with Rattus norvegicus came to 50%. Moreover, in series [1], the LD50 is more than 1000 mg/kg.
In the same order, the values of `Oc1ccc(C2=Nc3ccccc3OC(c3ccccc3O)C2)cc1` (configuration not stated) are 60% and more than 1000 mg/kg.
As for `COc1cccc(C2Oc3ccccc3N=C(c3ccc(O)cc3)/C2=C\Nc2ccc(Cl)cc2)c1` (configuration not stated), the Activity with Rattus norvegicus stood at 30%. The LD50 in series [1] was more than 1000 mg/kg.
In the case of `Oc1ccc(C2=Nc3ccccc3OC(c3ccccc3Cl)/C2=C/Nc2ccc(Cl)cc2)cc1` (configuration not stated), in the series with Rattus norvegicus, the Activity came to 50%. Moreover, the LD50 in series [1] was more than 1000 mg/kg.
On to `Oc1ccc(C2=Nc3ccccc3OC(c3ccc(Cl)cc3)/C2=C/Nc2ccc(Cl)cc2)cc1` (configuration not stated), for which the Activity in the series with Rattus norvegicus turned out to be 60%. Further, in series [1], the LD50 was more than 1000 mg/kg.
In the case of `COc1ccc(N/C=C2\C(c3ccc(O)cc3)=Nc3ccccc3OC2c2ccccc2Cl)cc1` (configuration not stated), the Activity in the series with Rattus norvegicus was determined as 60%. In addition, the LD50 in series [1] is more than 1000 mg/kg.
For `Oc1ccc(C2=Nc3ccccc3SC(c3ccccc3Cl)/C2=C/Nc2ccc(Cl)cc2)cc1` (configuration not stated), in that order: 70% and more than 1000 mg/kg.
Take `Oc1ccc(C2=Nc3ccccc3SC(c3ccccc3Cl)C2)cc1` (configuration not stated): the Activity in the series with Rattus norvegicus is recorded as 80%. Further, the LD50 in series [1] was more than 1000 mg/kg.
As for `Oc1ccc(C2=Nc3ccccc3SC(c3ccccc3O)C2)cc1` (configuration not stated), in the series on Rattus norvegicus, the Activity is listed as 70%. For the same molecule, in series [1], the LD50 is more than 1000 mg/kg.
Turning to `Oc1ccc(C2=Nc3ccccc3SC(c3ccc(O)cc3)C2)cc1` (configuration not stated), in the series on Rattus norvegicus, the Activity came out at 60%. In addition, the LD50 in series [1] was more than 1000 mg/kg.
In the same order, the values of `COc1cccc(C2CC(c3ccc(O)cc3)=Nc3ccccc3O2)c1` (configuration not stated) are 20% and more than 1000 mg/kg.
In the same order, the values of `COc1cccc(C2CC(c3ccc(O)cc3)=Nc3ccccc3S2)c1` (configuration not stated) are 30% and more than 1000 mg/kg.
For `COc1ccc(N/C=C2\C(c3ccc(O)cc3)=Nc3ccccc3OC2c2ccc(Cl)cc2)cc1` (configuration not stated), in that order: 50% and more than 1000 mg/kg.
Take `Oc1ccc(C2=Nc3ccccc3SC(c3ccc(Cl)cc3)/C2=C/Nc2ccc(Cl)cc2)cc1` (configuration not stated): the Activity with Rattus norvegicus stood at 70%. For the same molecule, the LD50 in series [1] was more than 1000 mg/kg.
Consider `Oc1ccc(C2=Nc3ccccc3SC(c3ccccc3O)/C2=C/Nc2ccc(Cl)cc2)cc1` (configuration not stated), for which the Activity in the series on Rattus norvegicus is listed as 60%. For the same molecule, the LD50 in series [1] is more than 1000 mg/kg.
For `Oc1ccc(C2=Nc3ccccc3SC(c3ccc(O)cc3)/C2=C/Nc2ccc(Cl)cc2)cc1` (configuration not stated), in that order: 60% and more than 1000 mg/kg.
For `COc1ccc(N/C=C2\C(c3ccc(O)cc3)=Nc3ccccc3SC2c2ccccc2Cl)cc1` (configuration not stated), in that order: 90% and more than 1000 mg/kg.
For `COc1ccc(N/C=C2\C(c3ccc(O)cc3)=Nc3ccccc3SC2c2ccc(Cl)cc2)cc1` (configuration not stated), in that order: 70% and more than 2000 mg/kg.
Regarding `COc1ccc(N/C=C2\C(c3ccc(O)cc3)=Nc3ccccc3SC2c2ccccc2O)cc1` (configuration not stated), the Activity in the series on Rattus norvegicus is 70%. Besides, the LD50 in series [1] was more than 1000 mg/kg.
For the molecule `COc1ccc(N/C=C2\C(c3ccc(O)cc3)=Nc3ccccc3OC2c2ccccc2O)cc1` (configuration not stated), the Activity in the series with Rattus norvegicus amounted to 60%. The LD50 in series [1] was more than 1000 mg/kg.
With `COc1ccc(N/C=C2\C(c3ccc(O)cc3)=Nc3ccccc3SC2c2ccc(O)cc2)cc1` (configuration not stated), the Activity in the series with Rattus norvegicus came to 60%. The LD50 in series [1] is more than 1000 mg/kg.
For `Oc1ccc(C2=Nc3ccccc3OC(c3ccccc3O)/C2=C/Nc2ccc(Cl)cc2)cc1` (configuration not stated), in that order: 60% and more than 1000 mg/kg.
In the same order, the values of `Oc1ccc(C2=Nc3ccccc3OC(c3ccc(O)cc3)/C2=C/Nc2ccc(Cl)cc2)cc1` (configuration not stated) are 70% and more than 1000 mg/kg.
As to `COc1ccc(N/C=C2\C(c3ccc(O)cc3)=Nc3ccccc3OC2c2ccc(O)cc2)cc1` (configuration not stated), in the series with Rattus norvegicus, the Activity is 50%. For the same molecule, in series [1], the LD50 was more than 1000 mg/kg.
`O=C1N=C([O-])NC1(c1ccccc1)c1ccccc1.[Na+]` [PHENYTOIN SODIUM]: the Activity in the series with Rattus norvegicus was 80%.
On to `CC(O)CO` (configuration not stated) [PROPYLENE GLYCOL], for which, in the series with Rattus norvegicus, the Activity was found to be 0%.
